Results from ChEMBL document CHEMBL3632527 (J Med Chem, 2015).
The source made the active and inactive calls. No cut-off for these calls is given here.

Tests used:
[1] = target: T1, Translocator protein (Homo sapiens, UniProt P30536); experiment: Displacement of [3H]PK11195 from TSPO in human HEK293T cell membranes incubated for 90 mins by competition radioligand binding assay; design: species or system HEK-293T
[2] = target: T1, Translocator protein; experiment: Displacement of [3H]PK11195 from TSPO in human T98G cell membranes incubated for 90 mins by competition radioligand binding assay
[3] = tested on: T98G; experiment: Antiproliferative activity against human T98G cells at 1 to 100 uM incubated for 48 hrs by BrdU enzyme-linked immunosorbent assay; assay type: functional, cell-based
How it was run: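 Basal proliferation of T98G human glioma cells, which carry the Ala147 TSPO genotype without the rs6971 polymorphism, was measured with compounds alone at 1–100 μM.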

[4] = tested on: T98G; experiment: Potentiation of antiproliferative activity of PK11195 against human T98G cells incubated for 48 hrs by BrdU enzyme-linked immunosorbent assay; assay type: functional, cell-based
[5] = tested on: T98G; experiment: Potentiation of antiproliferative activity of PK11195 at 10 uM against human T98G cells incubated for 48 hrs by BrdU enzyme-linked immunosorbent assay; assay type: functional, cell-based
[6] = tested on: T98G; experiment: Cytotoxicity against human T98G cells assessed as cell viability in the presence of PK11195 after 48 hrs by cell titer blue staining based fluorescence method
[7] = tested on: T98G; experiment: Cytotoxicity against human T98G cells assessed as cell viability after 48 hrs by cell titer blue staining based fluorescence method
[8] = tested on: T98G; experiment: Potentiation of antiproliferative activity of PK11195 at 100 uM against human T98G cells incubated for 48 hrs by BrdU enzyme-linked immunosorbent assay; assay type: functional, cell-based
[9] = tested on: T98G; experiment: Potentiation of antiproliferative activity of PK11195 at 62.5 uM against human T98G cells incubated for 48 hrs by BrdU enzyme-linked immunosorbent assay; assay type: functional, cell-based

T1 sequence (P30536 whole entry): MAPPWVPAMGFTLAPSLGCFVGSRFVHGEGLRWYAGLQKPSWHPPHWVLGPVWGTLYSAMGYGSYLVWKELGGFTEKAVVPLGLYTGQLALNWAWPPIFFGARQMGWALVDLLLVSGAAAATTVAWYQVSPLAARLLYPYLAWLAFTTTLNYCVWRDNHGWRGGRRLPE

Compound	Ki [1] [µM]	Ki [2] [µM]	Activity [3]	EC50 [4] [µM]	Activity [5]	Activity [6]	Activity [7]	Activity [8]	Activity [9]
CCN(CC)C(=O)Cn1c(-c2ccc(OC)cc2)cc2c(C)cc(C)cc21	0.0281	0.806	inactive	14.7	Active	Non-toxic	Non-toxic	–	–
CCN(CC)C(=O)Cc1c(-c2ccc(OC)cc2)nn2c(C)cc(C)nc12	–	–	inactive	–	–	Non-toxic	Non-toxic	inactive	–
CCN(CC)C(=O)Cn1c(-c2ccc(OC)cc2)nc2c(C)nc(C)nc21	> 10	> 10	inactive	–	–	Non-toxic	Non-toxic	inactive	–
CCN(CC)C(=O)Cn1c(-c2ccc(OC)cc2)nc2c(C)cc(C)cc21	0.224	0.398	inactive	–	–	Non-toxic	Non-toxic	–	Active
CCN(CC)C(=O)Cn1c(-c2ccc(OC)cc2)nc2c(C)cc(C)nc21	0.0291	0.144	inactive	–	–	Non-toxic	Non-toxic	inactive	–
